Data set [1] concerns Rattus norvegicus. As to the kind of experiment: Antiinflammatory activity in rat assessed as carrageenan-induced foot edema at 2 x 100 mg/kg, po relative to control. It counts as functional. The method in brief: (§1)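 Rats were given carrageenan-induced foot edema by the Winter et al. method, modified as described in the paper's ref 1. Compound was dosed orally twice (dose × 2). The read-out was percent reduction of swelling relative to untreated controls, with significance given as p values.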

The nature of data set [2]: Octanol-water partition coefficient, P of the compound.
A short description of data set [3]: Dissociation constant, pKa of the compound in 75% EtOH. It counts as physicochemical. The method in brief:
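pKa was determined in 75% EtOH, and values are reported to ±0.025.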

Data set [4] is described as follows: Toxicity in po dosed mouse. The note with it: in vivo. Format: organism-based. The essentials: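 Approximate LD50 in mice after oral dosing, in mg/kg.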
Data set [5] has as its system Rattus norvegicus. As to the kind of experiment: Antiinflammatory activity in rat assessed as carrageenan-induced foot edema at 2 x 50 mg/kg, po relative to control. Format: functional. The method in brief: as §1
Data set [6] concerns Rattus norvegicus. The experiment in a line: Antiinflammatory activity in rat assessed as carrageenan-induced foot edema at 2 x 33 mg/kg, po relative to control. It counts as functional. The essentials: as §1

The results in this text go back to ChEMBL document CHEMBL3272163, “Synthesis and antiinflammatory activity of some 2-substituted 4- and 7-benzoxazoleacetic and alpha-methylacetic acids” (J Med Chem, 1977).

Molecules are shown by their SMILES.

Take `O=C(O)Cc1cccc2oc(-c3ccccc3)nc12`: in the data set on Rattus norvegicus [1], the Activity stood at 28%. The P in data set [2] was 1.03. This molecule also displayed a pKa in data set [3] of 6.3. The same molecule returned an LD50 in data set [4] of 400 mg/kg.
As for `O=C(O)Cc1cccc2oc(-c3ccc(Cl)cc3)nc12`, in the data set on Rattus norvegicus [1], the Activity was 8%. The P in data set [2] came out at 9.28. Further, the pKa in data set [3] was found to be 6.1. The 50% lethal dose (LD50) in data set [4] was determined as 600 mg/kg.
For the molecule `CC(C(=O)O)c1cccc2oc(-c3ccccc3)nc12` (configuration not stated), the Activity in the data set on Rattus norvegicus [5] was found to be 1%. Besides, the P in data set [2] was 6.93.
As for `C/C(=C1/SC(=S)NC1=O)c1cccc2oc(-c3ccccc3)nc12`, in the data set with Rattus norvegicus [1], the Activity stood at 9%. In data set [4], this molecule had an LD50 of over 1600 mg/kg.
As to `CC(C(=O)O)c1cccc2nc(-c3ccccc3)oc12` (configuration not stated), the Activity with Rattus norvegicus [1] stood at 44%; with Rattus norvegicus [5] it was 26%. In addition, in data set [2], the P was 3.66. Further, the pKa in data set [3] was 6.2. Further, the LD50 in data set [4] came to 1200 mg/kg.
Take `CC(C(=O)O)c1cccc2nc(-c3ccc(Cl)cc3)oc12` (configuration not stated): the Activity in the data set with Rattus norvegicus [1] is reported as 16%. Further, the pKa in data set [3] was found to be 6.25. In data set [4], the LD50 came to 1200 mg/kg.
For the molecule `Cc1ccc(-c2nc3cccc(C(C)C(=O)O)c3o2)cc1` (configuration not stated), the Activity in the data set with Rattus norvegicus [1] stood at 10%. The molecule further returned a P in data set [2] of 8.94. The pKa in data set [3] came to 6.2. In addition, the LD50 in data set [4] was over 1600 mg/kg.
Turning to `C[C@]12CCC(=O)C=C1CC[C@@H]1[C@@H]2[C@@H](O)C[C@@]2(C)[C@H]1CC[C@]2(O)C(=O)CO` [HYDROCORTISONE], the Activity with Rattus norvegicus [5] amounted to 33%.
For `CCCCC1C(=O)N(c2ccccc2)N(c2ccccc2)C1=O` [PHENYLBUTAZONE], the Activity stood at 59% in the data set with Rattus norvegicus [5] and 52% in the data set on Rattus norvegicus [6].
